Measurements published in ChEMBL document CHEMBL1124262, “Cardiotonic agents. Synthesis and inotropic activity of a series of isoquinolin-3-ol derivatives” (J Med Chem, 1988).

Tests used:
Canis familiaris [1] = assay: Change in heart rate of anaesthetized, open chest dogs following 0.875 mg/kg i.v. administration.; type: functional, Canis lupus familiaris; conditions: route intravenous
Method in brief: (§1)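 Anesthetized open-chest dogs, one drug per animal. Compound is in DMF diluted to 10% in saline, or given as the HCl salt in saline. It is infused into the femoral vein by pump at 0.58-2.2 mL/min in 3-4 stepwise cumulative doses, each over 5 min after the prior peak. Readings are CF by right-ventricle strain gauge, dP/dtmax by Millar LV catheter, HR by cardiotachometer and MAP from femoral artery, as % change from predrug control.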

Canis familiaris [2] = assay: 50% increase in contractile force in one to three anesthetized dogs administered intravenously; type: functional; conditions: Canis lupus familiaris, iv
Method in brief: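 Anesthetized dogs (one to three). Compound is infused iv in three to four stepwise increasing doses, each over 5 min once the previous effect has peaked. Contractile force is recorded with a Walton Brodie strain gauge on the right ventricle. The dose (μg/kg) giving a 50% rise over control CF is read from the dose-response curve, graphically (n < 3) or by linear regression (n ≥ 3).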

Canis familiaris [3] = assay: Change in heart contractile force of anaesthetized, open chest dogs following 0.875 mg/kg i.v. administration.; type: functional, Canis lupus familiaris; conditions: route intravenous; method in brief: as §1
Canis familiaris [4] = assay: Percent change in mean arterial blood pressure (MAP) in anesthetized open chest dogs iv administration at 0.8750 mg/kg; type: functional, Canis lupus familiaris; conditions: dose 0.875 mg/kg; method in brief: as §1
Canis familiaris [5] = assay: Change in left ventricular pressure of anaesthetized, open chest dogs following 0.875 mg/kg i.v. administration.; type: functional, Canis lupus familiaris, Heart left ventricle; conditions: route intravenous; method in brief: as §1
Phosphodiesterase 3 = Phosphodiesterase 3 (Homo sapiens, UniProt Q14432+Q13370); assay: Inhibition of phosphodiesterase fraction III in anesthetized open chest dogs; type: functional, Canis lupus familiaris; conditions: target entry is the homologue from another species
Method in brief: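 Enzyme is dog heart PDE-III, the third DEAE-cellulose fraction eluted at 800 mM sodium acetate. Compounds are tested at 0.01–1000 μM with 0.25 μM cAMP containing [³H]cAMP, in 0.05 M Tris-HCl pH 7.4 with 5 mM MgCl2. The reaction is stopped by heat, then snake venom converts product to adenosine. [³H]adenosine is counted by scintillation after Dowex separation. IC50 comes from ≥2 determinations, each in duplicate.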

Canis familiaris [6] = assay: Percent increase in contractile force (CF) in anesthetized open-chest dogs iv administration of 1.875 mg/kg; type: functional, Canis lupus familiaris
Method in brief: (§2)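 Anesthetized open-chest dogs. After a right thoracotomy, contractile force was recorded by a Walton Brodie strain gauge sutured to the right ventricle at 100 g baseline tension. Compound was given iv by infusion pump into a femoral vein, one drug per animal, in three to four stepwise increasing doses. Each dose ran over 5 min, starting once the previous dose's effect peaked. Values are % increase over predrug control vs cumulative mg/kg dose.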

Canis familiaris [7] = assay: Percent change in left ventricular pressure (dP/dtmax) in anesthetized dog after iv administration at 1.875 mg/kg; type: functional, Canis lupus familiaris, Heart left ventricle; method in brief: as §1
Canis familiaris [8] = assay: Percent change in mean arterial blood pressure (MAP) in anesthetized open chest dogs iv administration at 1.875 mg/kg; type: functional, Canis lupus familiaris; method in brief: as §1
Canis familiaris [9] = assay: Percent change in heart rate (HR) in anesthetized open chest dogs after a iv dose of 1.875 mg/kg; type: functional, Canis lupus familiaris; method in brief: as §1
Canis familiaris [10] = assay: Percent change in heart rate (HR) in anesthetized open chest dogs after a iv dose of 0.05 mg/kg; type: functional, Canis lupus familiaris; method in brief: as §1
Canis familiaris [11] = assay: Percent change in left ventricular pressure (dP/dtmax) in anesthetized dog after iv administration at 0.05 mg/kg; type: functional, Canis lupus familiaris, Heart left ventricle; method in brief: as §1
Canis familiaris [12] = assay: Percent increase in contractile force (CF) in anesthetized open-chest dogs iv administration of 0.050 mg/kg; type: functional, Canis lupus familiaris; conditions: dose 0.05 mg/kg; method in brief: as §1
Canis familiaris [13] = assay: Percent change in mean arterial blood pressure (MAP) in anesthetized open chest dogs iv administration at 0.050 mg/kg; type: functional, Canis lupus familiaris; conditions: dose 0.05 mg/kg; method in brief: as §1
Canis familiaris [14] = assay: Percent change in mean arterial blood pressure (MAP) in anesthetized open chest dogs iv administration at 0.875 mg/kg; type: functional, Canis lupus familiaris; method in brief: as §1
Canis familiaris [15] = assay: Percent change in heart rate (HR) in anesthetized open chest dogs after a iv dose of 0.375 mg/kg; type: functional, Canis lupus familiaris; method in brief: as §1
Canis familiaris [16] = assay: Percent increase in contractile force (CF) in anesthetized open-chest dogs iv administration of 0.375 mg/kg; type: functional, Canis lupus familiaris; method in brief: as §2
Canis familiaris [17] = assay: Percent change in left ventricular pressure (dP/dtmax) in anesthetized dog after iv administration at 0.375 mg/kg; type: functional, Canis lupus familiaris, Heart left ventricle; method in brief: as §1
Canis familiaris [18] = assay: Percent change in mean arterial blood pressure (MAP) in anesthetized open chest dogs iv administration at 0.3750 mg/kg; type: functional, Canis lupus familiaris; conditions: dose 0.375 mg/kg; method in brief: as §1

SMILES	Change (Canis familiaris [1]) [%]	Increase (Canis familiaris [3]) [%]	Change (Canis familiaris [4]) [%]	Increase (Canis familiaris [5]) [%]	Increase (Canis familiaris [6]) [%]	Increase (Canis familiaris [7]) [%]	Change (Canis familiaris [8]) [%]	Change (Canis familiaris [9]) [%]	further results
Br.COc1cc2c(C)nc(O)c(Br)c2cc1OC	26	128	-40	25	–	–	–	–	ED50 (Canis familiaris [2]): 0.185 mg/kg; IC50 (Phosphodiesterase 3): 10 µM
COc1cc2c(C)nc(O)c(Cl)c2cc1OC	29	89	1	88	–	–	–	–	ED50 (Canis familiaris [2]): 0.12 mg/kg; IC50 (Phosphodiesterase 3): 62 µM
CCCCOc1cc2c(C)nc(O)cc2cc1OC	26	182	-18	58	–	–	–	–	ED50 (Canis familiaris [2]): 0.13 mg/kg; IC50 (Phosphodiesterase 3): 37 µM
COc1cc2c(C)nc(O)c(CCC(=O)N(C)C)c2cc1OC	–	–	–	–	16	-5	-14	-2	–
COc1ccc2c(C)nc(O)cc2c1OC	–	28	–	–	–	13	1	3	–
CCc1nc(O)c(CCC(=O)OC)c2cc(OC)c(OC)cc12	10	47	-3	33	–	–	–	–	–
CCCc1nc(O)c(CCC(=O)OC)c2cc(OC)c(OC)cc12	2	–	–	–	17	19	-4	–	–
COc1cc2c(C)nc(O)c(C(C)C)c2cc1OC	–	–	–	–	–	–	–	–	ED50 (Canis familiaris [2]): 0.025 mg/kg; Change (Canis familiaris [10]): 6%; Increase (Canis familiaris [11]): 54%; Increase (Canis familiaris [12]): 76%; IC50 (Phosphodiesterase 3): 7 µM; Change (Canis familiaris [13]): -5%
COc1cc2c(C)nc(O)c(CCC(N)=O)c2cc1OC	–	–	–	–	49	29	-9	11	–
CCOc1cc2c(C)nc(O)c(CC)c2cc1OC	26	118	-46	6	–	–	–	–	ED50 (Canis familiaris [2]): 0.02 mg/kg; IC50 (Phosphodiesterase 3): 2 µM
COc1cc2cc(O)nc(C)c2c(OC)c1OC	13	76	–	45	–	–	–	–	Change (Canis familiaris [14]): -2%
CCOc1cc2c(C)nc(O)cc2cc1OC	22	197	–	88	–	–	–	–	Change (Canis familiaris [14]): -10%
COC(=O)Cc1c(O)nc(C)c2cc(OC)c(OC)cc12	6	42	-1	28	–	–	–	–	–
CCOC(=O)CCc1c(O)nc(C)c2cc(OC)c(OC)cc12	8	60	-4	20	–	–	–	–	–
COc1cc2c(C)nc(O)c(CC(C)C)c2cc1OC	–	–	–	–	39	25	-6	10	–
COC(=O)Oc1cc2cc(OC)c(OC)cc2c(C)n1	–	–	–	–	–	–	–	–	Change (Canis familiaris [15]): 19%; Increase (Canis familiaris [16]): 119%; Increase (Canis familiaris [17]): 66%; Change (Canis familiaris [18]): -8%
COC(=O)CCc1c(O)ncc2cc(OC)c(OC)cc12	7	53	-4	24	–	–	–	–	–

SMILES	Change (Canis familiaris [1]) [%]	Increase (Canis familiaris [3]) [%]	Change (Canis familiaris [4]) [%]	Increase (Canis familiaris [5]) [%]	Increase (Canis familiaris [6]) [%]	Increase (Canis familiaris [7]) [%]	Change (Canis familiaris [8]) [%]	Change (Canis familiaris [9]) [%]	further results
COc1ccc2cc(O)nc(C)c2c1OC	10	62	–	51	–	–	–	–	Change (Canis familiaris [14]): -6%
COc1ccc2cc(O)nc(C)c2c1	19	114	-18	87	–	–	–	–	–
COC(=O)c1c(O)nc(C)c2cc(OC)c(OC)cc12	–	–	–	–	39	19	-3	6	–
Cc1nc(O)c(Cl)c2cc3c(cc12)OCO3	–	–	–	–	88	51	-22	28	–
COC(=O)CCc1c(O)ncc2cc3c(cc12)OCO3	–	–	–	–	26	28	0	6	–
CNC(=O)CCc1c(O)nc(C)c2cc(OC)c(OC)cc12	–	–	–	40	62	–	-5	7	–
CCOc1cc2cnc(O)cc2cc1OC	–	–	–	–	34	32	0	7	–
CNC(=O)c1c(O)nc(C)c2cc(OC)c(OC)cc12	–	–	–	–	2	17	4	0	–
CCOc1cc2cc(O)nc(C)c2cc1OCC	15	84	-11	42	–	–	–	–	–
COC(=O)CCc1c(O)nc(C)c2cc3c(cc12)OCO3	38	131	-21	118	–	–	–	–	–
COc1cc2c(C)nc(O)c(CCC(=O)OC(C)C)c2cc1OC	–	–	–	–	22	15	-6	3	–
COC(=O)CCc1c(O)nc(C)c2c(OC)c(OC)c(OC)cc12	8	22	-4	20	–	–	–	–	–
COc1cc2c(C)nc(O)c(CCC(=O)O)c2cc1OC	–	–	–	–	75	42	-3	5	–
COc1cc2c(C)nc(O)c(C3CCCC3)c2cc1OC	–	–	–	–	46	22	3	5	ED50 (Canis familiaris [2]): 1.88 mg/kg; IC50 (Phosphodiesterase 3): 128 µM
COC(=O)CCc1c(O)nc(C(C)C)c2cc(OC)c(OC)cc12	–	–	–	–	15	17	3	7	–
COc1ccc2[nH]c(=O)nc(C)c2c1OC [BEMARINONE]	–	–	–	–	–	–	–	–	Change (Canis familiaris [15]): 11%; Increase (Canis familiaris [16]): 71%; Increase (Canis familiaris [17]): 30%; Change (Canis familiaris [18]): -6%
